Test results reported in ChEMBL document CHEMBL1123566, “Synthesis and cardiac electrophysiological activity of 2- and 3-[(substituted phenyl)alkyl]quinuclidines. Structure-activity relationships” (1987).
“And” between values parts separate entries of the source, which are not always exact repeats. Equal entries are not always repeated.

What was measured:
Canis familiaris [1] = test: Left ventricular refractory period was determined by intraduodenal administration of 10 mg/kg (low dose) of compound in anesthetized dogs. Value was reported for experiment 2; format: functional, Canis lupus familiaris, Cardiac ventricle
Procedure, shortened: (§1)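 Anesthetized dogs received two intraduodenal doses, the second cumulative (low dose/high dose). Left ventricular FRP and CT were measured 15, 30 and 45 min after dosing. Heart rate and mean blood pressure were taken during nonpacing intervals. Values are percent change from control. The vehicle was 5% dextrose in water/tragacanth. Activity was defined as ≥12% prolongation of FRP or CT.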

Canis familiaris [2] = test: Heart rate was determined by intraduodenal administration of two dosages of 10 mg/kg of compound in anesthetized dogs. Value was reported for experiment 1; format: functional, Canis lupus familiaris
Procedure, shortened: (§2)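 Anesthetized dogs; compound given intraduodenally, generally as two doses, the second a cumulative (high) dose. LV functional refractory period and conduction time measured 15, 30 and 45 min after dosing; heart rate and blood pressure measured during nonpacing intervals. Values are % change from control, given per individual animal. Active if FRP or CT prolonged by ≥12%.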

Canis familiaris [3] = test: Heart rate was determined by intraduodenal administration of two dosages of 30 mg/kg of compound in anesthetized dogs. Value was reported for experiment 1; format: functional, Canis lupus familiaris; procedure, shortened: as §2
Canis familiaris [4] = test: Heart rate was determined by intraduodenal administration of two dosages of 10 mg/kg of compound in anesthetized dogs. Value was reported for experiment 2; format: functional, Canis lupus familiaris; procedure, shortened: as §2
Canis familiaris [5] = test: Heart rate was determined by intraduodenal administration of two dosages of 30 mg/kg of compound in anesthetized dogs. Value was reported for experiment 2; format: functional, Canis lupus familiaris; procedure, shortened: as §2
Canis familiaris [6] = organism: Canis familiaris; test: In vitro electrophysiological evaluation in canine cardiac Purkinje fibres reported as % change for action potential duration at a concentration of 10 uM; format: functional, Canis lupus familiaris, Purkinje fiber
Procedure, shortened: (§3)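 Canine cardiac Purkinje fibres, intracellular microelectrode recording, paced at a basic cycle length of 1 s. APD95 and Vmax read simultaneously. Compound: 10 mM stock in deionized water, diluted into Tyrode's solution, tested over the stated concentration range. Each fibre used once as its own control. Result is % change from control, given at 10 µM or as the maximum with its concentration. M = <10% decrease or an increase in Vmax.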

Canis familiaris [7] = test: Left ventricular refractory period was determined by intraduodenal administration of 10 mg/kg (low dose) of compound in anesthetized dogs. Value was reported for experiment 1; format: functional, Canis lupus familiaris, Cardiac ventricle; procedure, shortened: as §1
Canis familiaris [8] = test: Mean arterial blood pressure was determined by intraduodenal administration of two dosages of 10 mg/kg of compound in anesthetized dogs. Value was reported for experiment 2; format: functional, Canis lupus familiaris; procedure, shortened: as §1
Canis familiaris [9] = test: Conduction time was determined by intraduodenal administration of 30 mg/kg (high dose) of compound in anesthetized dogs. Value was reported for experiment 2; format: functional, Canis lupus familiaris; procedure, shortened: as §2
Canis familiaris [10] = organism: Canis familiaris; test: (§4) In vitro electrophysiological activity in canine cardiac occurred is 10 uM; format: functional, Canis lupus familiaris, Heart
Canis familiaris [11] = organism: Canis familiaris; test: In vitro electrophysiological evaluation in canine cardiac ventricular muscle reported as % change for conduction time(CT) at 10 uM at 0.1-100 uM concentration range; Minimal (<10% decrease or increase in CT).; format: functional, Canis lupus familiaris, Muscle tissue
Canis familiaris [12] = organism: Canis familiaris; test: In vitro electrophysiological evaluation in canine cardiac ventricular muscle reported as maximum % change for conduction time(CT) at 0.1-100 uM concentration range; Minimal (<10% decrease or increase in CT).; format: functional, Canis lupus familiaris, Muscle tissue
Procedure, shortened: (§5)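 Canine right ventricle and papillary muscle strips in oxygenated Tyrode's solution, fitted with stimulating and recording electrodes. The extra-stimulus conduction-interval method was adapted for in vitro use. FRP and CT were read from a conduction-interval curve before and after various compound concentrations, and expressed as percent change from control. Compounds were taken from 10 mM deionized-water stock into Tyrode's. Each strip was used once as its own control.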

Canis familiaris [13] = organism: Canis familiaris; test: as §4; format: functional, Canis lupus familiaris, Heart; remark: listed apart in the source
Canis familiaris [14] = test: Conduction time was determined by intraduodenal administration of 10 mg/kg (low dose) of compound in anesthetized dogs. Value was reported for experiment 2; format: functional, Canis lupus familiaris; procedure, shortened: as §2
Canis familiaris [15] = organism: Canis familiaris; test: In vitro electrophysiological evaluation in canine cardiac ventricular muscle reported as % change for the functional refractory period (FRP) at 10 uM at concentration range of 0.1-100 uM; set-up: species or system Canis lupus familiaris, Muscle tissue; procedure, shortened: as §5
Canis familiaris [16] = test: Left ventricular refractory period was determined by intraduodenal administration of 30 mg/kg (high dose) of compound in anesthetized dogs. Value was reported for experiment 2; format: functional, Canis lupus familiaris, Cardiac ventricle; procedure, shortened: as §1
Canis familiaris [17] = test: Conduction time was determined by intraduodenal administration of 10 mg/kg (low dose) of compound in anesthetized dogs. Value was reported for experiment 1; format: functional, Canis lupus familiaris; procedure, shortened: as §2
Canis familiaris [18] = test: Mean arterial blood pressure was determined by intraduodenal administration of two dosages of 30 mg/kg of compound in anesthetized dogs. Value was reported for experiment 1; format: functional, Canis lupus familiaris; procedure, shortened: as §1
Canis familiaris [19] = test: Left ventricular refractory period was determined by intraduodenal administration of 30 mg/kg (high dose) of compound in anesthetized dogs. Value was reported for experiment 1; format: functional, Canis lupus familiaris, Cardiac ventricle; procedure, shortened: as §1
Canis familiaris [20] = test: Conduction time was determined by intraduodenal administration of 30 mg/kg (high dose) of compound in anesthetized dogs. Value was reported for experiment 1; format: functional, Canis lupus familiaris; procedure, shortened: as §2
Canis familiaris [21] = test: Mean arterial blood pressure was determined by intraduodenal administration of two dosages of 30 mg/kg of compound in anesthetized dogs. Value was reported for experiment 2; format: functional, Canis lupus familiaris; procedure, shortened: as §1
Canis familiaris [22] = organism: Canis familiaris; test: In vitro electrophysiological evaluation in canine cardiac Purkinje fibres reported as maximum percent change Vmax concentration range of 0.1-100 uM; Minimal (<10% decrease or increase in V max).; format: functional; details: Canis lupus familiaris; Purkinje fiber; procedure, shortened: as §3
Canis familiaris [23] = organism: Canis familiaris; test: In vitro electrophysiological evaluation in canine cardiac Purkinje fibres reported as percent change Vmax at 10 uM at concentration range of 1-100 uM.; format: functional; details: Canis lupus familiaris, Purkinje fiber; procedure, shortened: as §3
Canis familiaris [24] = organism: Canis familiaris; test: In vitro electrophysiological evaluation in canine cardiac occurred is 100 uM; format: functional; details: Canis lupus familiaris; Heart
Canis familiaris [25] = organism: Canis familiaris; test: In vitro electrophysiological evaluation in canine cardiac ventricular muscle reported as maximum % change for functional refractory period (FRP) at 0.1-100 uM concentration range; concentration at which it occurred is 100 uM; set-up: species or system Canis lupus familiaris, Muscle tissue; procedure, shortened: as §5
Canis familiaris [26] = organism: Canis familiaris; test: In vitro electrophysiological evaluation in canine cardiac Purkinje fibres reported as percent change Vmax at 10 uM at concentration range of 0.1-100 uM; Minimal (<10% decrease or increase in V max).; format: functional, organism-based; details: Canis lupus familiaris, Purkinje fiber; procedure, shortened: as §3
Canis familiaris [27] = organism: Canis familiaris; test: In vitro electrophysiological evaluation in canine cardiac Purkinje fibres reported as % change for action potential duration at 10 uM at 0.1-100 uM concentration range; format: functional, Canis lupus familiaris, Purkinje fiber; procedure, shortened: as §3
Canis familiaris [28] = test: Mean arterial blood pressure was determined by intraduodenal administration of two dosages of 10 mg/kg of compound in anesthetized dogs. Value was reported for experiment 1; format: functional, Canis lupus familiaris; procedure, shortened: as §1
Canis familiaris [29] = organism: Canis familiaris; test: (§6) In vitro electrophysiological evaluation in canine cardiac Purkinje fibres reported as % change for action potential duration at 0.1-100 uM concentration range; format: functional, Canis lupus familiaris, Purkinje fiber; procedure, shortened: as §3
Canis familiaris [30] = organism: Canis familiaris; test: In vitro electrophysiological evaluation in canine cardiac Purkinje fibres reported as percent change Vmax concentration range of 0.1-100 uM; Minimal (<IO%increase or a decrease in CT); format: functional; details: Canis lupus familiaris; Purkinje fiber; procedure, shortened: as §3
Canis familiaris [31] = organism: Canis familiaris; test: In vitro electrophysiological evaluation in canine cardiac ventricular muscle reported as maximum % change for functional refractory period (FRP) at 0.1-100 uM concentration range; set-up: species or system Canis lupus familiaris, Muscle tissue
Canis familiaris [32] = organism: Canis familiaris; test: In vitro electrophysiological evaluation in canine cardiac ventricular muscle reported as maximum % change for functional refractory period (FRP) at 0.1-30 uM concentration range; set-up: species or system Canis lupus familiaris, Muscle tissue; procedure, shortened: as §5
Canis familiaris [33] = organism: Canis familiaris; test: In vitro electrophysiological evaluation in canine cardiac ventricular muscle reported as maximum % change for conduction time(CT) at 0.1-100 uM concentration range; format: functional, Canis lupus familiaris, Muscle tissue; procedure, shortened: as §5
Canis familiaris [34] = organism: Canis familiaris; test: In vitro electrophysiological evaluation in canine cardiac ventricular muscle reported as % change for the functional refractory period (FRP) concentration range of 0.1-30 uM; set-up: species or system Canis lupus familiaris, Muscle tissue; procedure, shortened: as §5
Canis familiaris [35] = organism: Canis familiaris; test: In vitro electrophysiological activity in canine cardiac Purkinje fibres given as maximum % change for action potential duration at 100 uM concentration; format: functional, Canis lupus familiaris, Purkinje fiber
Procedure, shortened: (§7)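 Canine cardiac Purkinje fibres, intracellular recording at 1 s basic cycle length, over cumulative concentration ranges. Compound 10 mM stock in deionized water diluted into Tyrode's. Each fibre used once as its own control. Value is the maximum % change from control in APD at 95% repolarization, with the concentration where it occurred; both values given if a biphasic response (>20% reversal) occurred.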

Canis familiaris [36] = organism: Canis familiaris; test: In vitro electrophysiological evaluation in canine cardiac ventricular muscle reported as maximum % change for conduction time(CT) at 0.1-30 uM concentration range; Minimal (<IO%increase or a decrease in CT); format: functional, Canis lupus familiaris, Muscle tissue; procedure, shortened: as §5
Canis familiaris [37] = organism: Canis familiaris; test: In vitro electrophysiological activity in canine cardiac Purkinje fibres given as maximum % change for action potential duration at 10 uM concentration; format: functional, Canis lupus familiaris, Purkinje fiber; procedure, shortened: as §7
Canis familiaris [38] = organism: Canis familiaris; test: In vitro electrophysiological evaluation in canine cardiac ventricular muscle reported as % change for conduction time(CT) at 0.1-30 uM concentration range; Minimal (<IO%increase or a decrease in CT); format: functional, Canis lupus familiaris, Muscle tissue
Canis familiaris [39] = organism: Canis familiaris; test: In vitro electrophysiological evaluation in canine cardiac ventricular muscle reported as maximum % change for conduction time(CT) at 0.1-30 uM concentration range; format: functional, Canis lupus familiaris, Muscle tissue; procedure, shortened: as §5
Canis familiaris [40] = organism: Canis familiaris; test: as §6; format: functional, Canis lupus familiaris, Purkinje fiber; procedure, shortened: as §3; remark: listed apart in the source
Canis familiaris [41] = organism: Canis familiaris; test: In vitro electrophysiological evaluation in canine cardiac Purkinje fibres reported as percent change Vmax concentration range of 0.1-100 uM; format: functional; details: Canis lupus familiaris; Purkinje fiber; procedure, shortened: as §3
Canis familiaris [42] = organism: Canis familiaris; test: In vitro electrophysiological evaluation in canine cardiac ventricular muscle reported as % change for conduction time(CT) at 0.1-100 uM concentration range; Minimal (<IO%increase or a decrease in CT); format: functional, Canis lupus familiaris, Muscle tissue
Canis familiaris [43] = organism: Canis familiaris; test: In vitro electrophysiological evaluation in canine cardiac ventricular muscle reported as % change for the functional refractory period (FRP) concentration range of 0.1-100 uM; set-up: species or system Canis lupus familiaris, Muscle tissue; procedure, shortened: as §5
Canis familiaris [44] = organism: Canis familiaris; test: In vitro electrophysiological activity in canine cardiac Purkinje fibres given as maximum % change for action potential duration at 0.1-100 uM concentration; format: functional, Canis lupus familiaris, Purkinje fiber; procedure, shortened: as §7

Compound: CC(=O)C(CC1C(=O)C2CCN1CC2)C(=O)c1ccc([N+](=O)[O-])cc1.Cl (centres undefined)
- LV FRP (Canis familiaris [1]): 16%
- HR (Canis familiaris [2]): -11%
- HR (Canis familiaris [3]): -14%
- HR (Canis familiaris [4]): -36%
- HR (Canis familiaris [5]): -32%
- APD95 (Canis familiaris [6]): 28%
- LV FRP (Canis familiaris [7]): 9%
- Mean blood pressure (Canis familiaris [8]): -39%
- CT (Canis familiaris [9]): 11%
- APD95 (Canis familiaris [10]): 29%
- CT (Canis familiaris [11]): <10%
- CT (Canis familiaris [12]): <10%
- APD95 (Canis familiaris [13]): 28%
- CT (Canis familiaris [14]): 9%
- FRP (Canis familiaris [15]): 21% and 28%
- LV FRP (Canis familiaris [16]): 22%
- CT (Canis familiaris [17]): -3%
- Mean blood pressure (Canis familiaris [18]): 12%
- LV FRP (Canis familiaris [19]): 13%
- CT (Canis familiaris [20]): -3%
- Mean blood pressure (Canis familiaris [21]): -30%
- Vmax (Canis familiaris [22]): < 10%
- Vmax (Canis familiaris [23]): -18%
- Vmax (Canis familiaris [24]): -24%
- FRP (Canis familiaris [25]): 23% and 30%
- Vmax (Canis familiaris [26]): < 10%
- APD95 (Canis familiaris [27]): 29%
- Mean blood pressure (Canis familiaris [28]): 10%

Compound: CCCCCCC[N+]12CCC(CC1)C(=O)C2CCCc1ccc(Cl)cc1.O=P([O-])(O)O (centres undefined)
- APD95 (Canis familiaris [29]): 38% and 69% and 35%
- Vmax (Canis familiaris [30]): < 10%
- FRP (Canis familiaris [31]): 10%
- FRP (Canis familiaris [32]): 29% and 27%
- CT (Canis familiaris [33]): 31%
- FRP (Canis familiaris [34]): 26% and 22%
- APD95 (Canis familiaris [35]): 13% and 12% and 9%
- CT (Canis familiaris [36]): <10%
- APD95 (Canis familiaris [37]): 38% and 69% and 35%
- CT (Canis familiaris [38]): <10%
- CT (Canis familiaris [39]): 17%
- APD95 (Canis familiaris [40]): 9%
- Vmax (Canis familiaris [41]): -18% and -15%
- CT (Canis familiaris [42]): <10%
- FRP (Canis familiaris [43]): 5%
- APD95 (Canis familiaris [44]): 9%
